Published values gathered from unrelated publications.
Each line is one published result; the experiments were not run side by side.
Target: Tyrosine-protein kinase Fer (FER, Homo sapiens, UniProt P16591)

| SMILES | test | conditions | remaining binding [%] |
| --- | --- | --- | --- |
| CC(=O)C1=C(C)N(c2cccc(C(F)(F)F)c2)C(=O)N[C@@H]1c1ccc(C#N)nc1 | cell-free assay, competition with immobilised ligand | 1 µM | 96.9 |
| F[C@@H]1CCN(c2nccc(-c3cnn4ncccc34)n2)C1 | binding | 1 µM | 81 |
| CCC(=O)N[C@@H]1CC[C@H](C(=O)N(C)c2ccc(-c3nc4ccccc4o3)cc2)C1 | cell-free assay, competition with immobilised ligand | 1 µM | 99 |
| CC1CCCN1c1nccc(-c2cnn3ncccc23)n1 (stereo not drawn) | binding | 1 µM | 100 |
| O=C(NCC1CCOCC1)c1n[nH]cc1NC(=O)c1c(F)cccc1F | binding, competition with immobilised ligand | 1 µM | 100 |
| C[C@@H](c1ccc(-n2cnc3c(N)ncnc32)cc1)N1CCc2nn(C)c(Cc3ccccc3)c2C1=O | binding, competition with immobilised ligand | 0.1 µM | 100 |
| O=C(c1ccc(Nc2ncc(Cl)c(-c3ccc(Cl)s3)n2)cc1)N1CCC(N2CCCC2)CC1 | binding, competition with immobilised ligand | 1 µM | 81 |
| Nc1ncc2c(n1)-c1c([nH]c3ccc(C#CC4CC4)cc13)CCCC2 | binding, competition with immobilised ligand | 1 µM | 100 |
| COc1cnc(Nc2cccc(S(N)(=O)=O)c2)nc1N1CCN(c2ccccc2)C(=O)C1 | binding, competition with immobilised ligand | 1 µM | 100 |
| CS(=O)(=O)N1CCCC(NC(=O)[C@H](CCC2CCCCC2)NC(=O)c2ccc(CNC(=O)c3cnc4ccccn34)cc2)C1 (stereo partly drawn) | cell-free assay, competition with immobilised ligand | 0.1 µM | 99 |
| c1cnn2ncc(-c3ccnc(N4CCC45COC5)n3)c2c1 | binding | 1 µM | 91 |
| CNC(=O)[C@@H]1CC[C@@H](n2c(-c3ccc4cnccc4c3)nc3ccc(C(=O)NCc4cccc(C(N)=O)c4)cc32)C1 | binding, competition with immobilised ligand | 1 µM | 100 |
| Cc1cnn2ncc(-c3ccnc(N(C)C)n3)c2c1 | binding | 1 µM | 92 |
| CS(=O)(=O)c1cc(C2(NC(=O)c3cncc4c3cnn4-c3ccc(F)cc3)CC2)ccn1 | cell-free assay, competition with immobilised ligand | 1 µM | 100 |
| CN(C)c1nccc(-c2cnn3ncccc23)n1 | binding | 1 µM | 97 |
| O=C(NCCCN1CCOCC1)c1ccc(Nc2ncc(Cl)c(-c3ccc(Cl)s3)n2)cc1 | binding, competition with immobilised ligand | 1 µM | 86 |
| O=C(NC[C@@H]1[C@H]2CN(C(=O)OCc3cc(C(F)(F)F)cc(C(F)(F)F)c3)C[C@@H]12)c1ccc2[nH]nnc2c1 | cell-free assay, competition with immobilised ligand | 1 µM | 97 |
| c1cncc(-c2cccc(Nc3nccc(NC4CCCCC4)n3)c2)c1 | binding, competition with immobilised ligand | 10 µM | 83 |
| O=C(NCCCN1CCOCC1)c1ccc(Nc2nccc(-c3cc4ccccc4s3)n2)cc1 | binding, competition with immobilised ligand | 1 µM | 100 |
| C[C@@]1(Cc2ccc(C#N)cc2)C(=O)N(c2cc(Cl)cc(Cl)c2)c2ncc(C(=O)NC3(c4nc(C5CCC5)no4)CC3)n21 | cell-free assay, competition with immobilised ligand | 1 µM | 100 |
| C[C@H]1CCN(c2nccc(-c3cnn4ncccc34)n2)C1 | binding | 1 µM | 93 |
